Source: ChEMBL document CHEMBL3132796 (Medchemcomm, 2013)
The source made the active and inactive calls. The calls are words filed in the database; no cut-off is given here.

What was measured:
Sphingosine kinase 1 [1] = biological target: T1, Sphingosine kinase 1 (Homo sapiens, UniProt Q9NYA1); test: Activity at recombinant SK1 (unknown origin) using ATP at 250 uM relative to control
[2] = biological target: T2, Sphingosine kinase 2 (Homo sapiens) (UniProt Q9NRA0); test: Inhibition of purified SK2 (unknown origin) using sphingosine and [gamma-32P]ATP as substrate at 50 uM after 30 mins relative to control
T2 sequence (whole entry): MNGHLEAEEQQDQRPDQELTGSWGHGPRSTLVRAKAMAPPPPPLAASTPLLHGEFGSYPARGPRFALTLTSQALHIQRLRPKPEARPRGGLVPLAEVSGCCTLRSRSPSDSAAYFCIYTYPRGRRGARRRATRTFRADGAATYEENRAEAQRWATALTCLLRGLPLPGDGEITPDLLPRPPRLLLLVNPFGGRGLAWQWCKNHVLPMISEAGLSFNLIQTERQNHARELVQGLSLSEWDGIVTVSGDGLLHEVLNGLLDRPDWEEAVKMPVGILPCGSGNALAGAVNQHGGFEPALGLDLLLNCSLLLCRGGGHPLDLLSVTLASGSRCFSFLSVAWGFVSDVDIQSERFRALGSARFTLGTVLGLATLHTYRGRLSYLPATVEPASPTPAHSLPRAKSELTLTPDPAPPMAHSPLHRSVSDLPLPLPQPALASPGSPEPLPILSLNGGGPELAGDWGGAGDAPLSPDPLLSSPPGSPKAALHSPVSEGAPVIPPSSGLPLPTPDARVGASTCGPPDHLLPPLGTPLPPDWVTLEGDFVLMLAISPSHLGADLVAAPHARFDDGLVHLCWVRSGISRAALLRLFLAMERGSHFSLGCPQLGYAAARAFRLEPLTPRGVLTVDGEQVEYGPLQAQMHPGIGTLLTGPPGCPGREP
Summary of the method: (§1)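 Buffer: 20 mM Tris pH 7.4 with EDTA, phosphatase and protease inhibitors, 20% glycerol and 400 mM KCl. Inhibitors were added in DMSO; control was 5% v/v DMSO.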

PAMSC [3] = test: Inhibition of DNA synthesis in human PAMSC cells assessed as [3H]-thymidine incorporation into DNA at 300 nM after 24 hrs; type: functional, cell-based
Summary of the method: (§2)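 Pulmonary arterial smooth muscle cells were grown to 60% confluency and quiesced 24 h in basal medium with 0.1% eFCS. They were then treated with inhibitor in DMSO (vehicle 0.1% DMSO) for 48 h in complete medium, with [3H]-thymidine (0.25 µCi/mL) added for the final 24 h. Cells were washed with TCA, solubilised in SDS/NaOH and counted by scintillation. Each concentration was run in triplicate.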

[4] = biological target: T2, Sphingosine kinase 2 (Homo sapiens); conditions: 1.5 uM
[5] = biological target: T2, Sphingosine kinase 2 (Homo sapiens); conditions: 50 uM
[6] = Decrease of SK1 expression in human PAMSC cells at 100 nM after 24 hrs by Western blot analysis in presence of proteasomal inhibitor MG132; type: functional, cell-based
[7] = Decrease of SK1 expression in human PAMSC cells at 100 nM after 24 hrs by Western blot analysis; type: functional, cell-based
PAMSC [8] = conditions: Homo sapiens, 10 to 100 nM
Sphingosine kinase 2 [9] = biological target: T3, Sphingosine kinase 2 (Homo sapiens, UniProt Q9NRA0); test: Inhibition of SK2 (unknown origin)
T3 sequence (Q9NRA0 whole entry): T2 sequence (whole entry)
Summary of the method: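 Purified SK2 (37 ng) run 30 min at 30 °C with 10 µM sphingosine complexed to fatty-acid-free BSA (0.2 mg/mL final) and 250 µM [γ-32P]ATP in 10 mM MgCl2. Buffer: 20 mM Tris pH 7.4 with phosphatase/protease inhibitors and 400 mM KCl. Inhibitor added in DMSO; control 5% v/v DMSO. Sphingosine level matches the SK2 Km.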

Sphingosine kinase 1 [10] = biological target: T1, Sphingosine kinase 1; test: Inhibition of recombinant SK1 (unknown origin) using sphingosine and [gamma-32P]ATP as substrate after 30 mins
Sphingosine kinase 2 [11] = biological target: T3, Sphingosine kinase 2; test: Inhibition of purified SK2 (unknown origin) using sphingosine and [gamma-32P]ATP as substrate after 30 mins
Summary of the method: as §1

[12] = biological target: T2, Sphingosine kinase 2 (Homo sapiens); test: Activity at purified SK2 (unknown origin) using ATP at 250 uM relative to control
[13] = Decrease of SK1 expression in human PAMSC cells at 10 uM after 24 hrs by Western blot analysis; type: functional, cell-based
[14] = Decrease of SK1 expression in human PAMSC cells at 10 uM after 24 hrs by Western blot analysis in presence of proteasomal inhibitor MG132; type: functional, cell-based
PAMSC [15] = test: Inhibition of DNA synthesis in human PAMSC cells assessed as [3H]-thymidine incorporation into DNA at 100 nM to 1 uM after 24 hrs; type: functional, cell-based
Summary of the method: as §2

T1 sequence (Q9NYA1 whole entry): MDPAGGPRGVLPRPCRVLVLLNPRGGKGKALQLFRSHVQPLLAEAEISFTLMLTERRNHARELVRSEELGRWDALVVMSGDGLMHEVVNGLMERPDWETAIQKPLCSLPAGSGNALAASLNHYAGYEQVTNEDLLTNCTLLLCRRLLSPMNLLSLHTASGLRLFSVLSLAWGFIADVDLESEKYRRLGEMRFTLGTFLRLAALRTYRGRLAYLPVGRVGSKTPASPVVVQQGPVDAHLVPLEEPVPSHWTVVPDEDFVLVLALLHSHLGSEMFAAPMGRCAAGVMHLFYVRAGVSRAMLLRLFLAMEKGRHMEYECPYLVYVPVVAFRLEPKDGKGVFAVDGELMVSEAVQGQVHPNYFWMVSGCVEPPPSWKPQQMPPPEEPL

Which Activity (Sphingosine kinase 1 [1]) does the source give for CCCCCCCCCCCCCCC[C@@H](O)[C@H](C)[N+](C)(C)C here?
Its Activity is “Active”.

For CCCCCCCCCCCCCC[C@@H](O)[C@@H](O)[C@H](CO)NC(=O)Nc1ccc(C(F)(F)F)cc1, which inhibition [2] is on record?
Its inhibition is 53.9%.

With CCCCCCCCCCCCC/C=C/[C@@H](O)[C@H](CO)NC(=S)Nc1ccc(F)cc1 as the compound, how does the inhibition [2] read?
Its inhibition is 79.2%.

With CCCCCCCCCCCCCC[C@H]1OC[C@H](NC(=S)Nc2c(F)c(F)c(F)c(F)c2F)[C@@H]1O as the compound, how does the Activity (Sphingosine kinase 1 [1]) read?
The Activity was “Active”.

For CCCCCCCCCCCCc1ccc(C(=O)N2CCC[C@H]2C(=N)N)cc1, which inhibition (PAMSC [3]) is on record?
The inhibition was “inactive”.

What about the inhibition [4] of the same compound?
Its inhibition is 73.4%.

What about the inhibition [5] of the same compound?
Its inhibition is “Active”.

Which Activity [6] does the source give for Cc1cc(CS(=O)(=O)c2ccccc2)cc(OCc2ccc(CN3CCC[C@@H]3CO)cc2)c1 here?
Its Activity is “inactive”.

And the Activity [7]?
The Activity was “Active”.

And the inhibition (PAMSC [8])?
The inhibition was “inactive”.

Which Ki (Sphingosine kinase 2 [9]) does the source give for O=C(NCc1ccncc1)C12CC3CC(C1)CC(c1ccc(Cl)cc1)(C3)C2 [ABC-294640] here?
Its Ki is 10 µM.

Which results are given for CCCCCCCCCCCCCCOCC(O)[C@H](C)N(C)C (single isomer, unassigned)?
IC50 (Sphingosine kinase 1 [10]): 27.8 µM; IC50 (Sphingosine kinase 2 [11]): 300 µM

With CCCCCCCCCCCCC/C=C/[C@@H](O)[C@H](CO)NC(=S)Nc1ccc(C(F)(F)F)cc1 as the compound, how does the inhibition [2] read?
The inhibition was “Active”.

Which results are given for CCCCCCCCCCCCCCC[C@@H](O)[C@H](CO)NC(=S)Nc1cccc(F)c1?
Activity [12]: Active; Activity (Sphingosine kinase 1 [1]): Active; inhibition [2]: Active

For CCCCCCCCCCCCC/C=C\[C@@H](O)[C@@H](N)CO, which Activity [12] is on record?
Its Activity is “Active”.

What about the Activity (Sphingosine kinase 1 [1]) of the same compound?
The Activity was “Active”.

What does the source list for CCCCCCCCCCCCCCC[C@@H](O)[C@H](C)N?
Activity [13]: Active; IC50 (Sphingosine kinase 1 [10]): 7.1 µM; IC50 (Sphingosine kinase 2 [11]): 766 µM; Activity [14]: inactive; Activity (PAMSC [15]): Active

With CCCCCCCCCCCCCC[C@@H](O)[C@@H](O)[C@H](CO)NC(=S)Nc1ccc(F)cc1 as the compound, how does the inhibition [2] read?
Its inhibition is 64.5%.

With CCCCCCCCCCCCCCC[C@@H](O)[C@H](CO)NC(=S)Nc1cccc(C(F)(F)F)c1 as the compound, how does the Activity [13] read?
Its Activity is “inactive”.

And the IC50 (Sphingosine kinase 1 [10])?
The IC50 was 69 µM.

What about the IC50 (Sphingosine kinase 2 [11]) of the same compound?
The IC50 was 21.8 µM.

And the Activity [12]?
Its Activity is “Active”.

What about the inhibition [2] of the same compound?
The inhibition was 80%.
